bioavailability, AUC(0-inf) and concentration data for six molecules are collected here from ChEMBL document CHEMBL1828622, “Structure-based design and synthesis of 1,3-oxazinan-2-one inhibitors of 11β-hydroxysteroid dehydrogenase type 1” (J Med Chem, 2011).

Series [1] can be described thus: Oral bioavailability in rat at 10 mg/kg. Format: ADME, organism-based. The conditions noted are these: in vivo. The method in brief: (§1)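 Rat pharmacokinetics after single iv dose of 2 mg/kg and oral dose of 10 mg/kg; oral vehicle differs by compound: 10% ethanol/10% Tween 80 (polysorbate 80)/80% PEG 400 solution, the same with 1% DMSO, or 0.5% methyl cellulose in deionized water suspension. Readouts: oral AUC(inf), oral t1/2, iv clearance, oral bioavailability F.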

Series [2] is described as follows: AUC (infinity) in rat at 10 mg/kg, po. The conditions noted are these: plasma. The series is classed as ADME, organism-based. Further details: time infinity, dose 10 mg/kg, route oral. The method in brief: as §1
The nature of series [3]: Biodistribution in mouse liver at 30 mg/kg, po administered as single dose measured after 4 hrs by LC-MS/MS method. Further details: dose 30 mg/kg, route oral. Format: ADME, organism-based. The conditions noted are these: read-out: Drug uptake. The method in brief:
(§2)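 Mice (n = 3) given single oral 30 mg/kg dissolved in 10% ethanol/10% Tween 80/80% PEG 400; tissues collected at sacrifice at 1, 4 and 8 h, snap frozen, later thawed and homogenized in 0.05 M BES pH 7; compound extracted into acetonitrile and quantified by LC-MS/MS against standard curves prepared separately in each tissue matrix.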

A short description of series [4]: AUC (infinity) in cynomolgus monkey at 2 mg/kg, po. Format: ADME, organism-based, Macaca fascicularis. Further details: time infinity, dose 2 mg/kg, route oral. The conditions noted are these: plasma.
Series [5] can be described thus: AUC (infinity) in dog at 2 mg/kg, po. Format: ADME, organism-based, Canis lupus familiaris. Further details: time infinity, dose 2 mg/kg, route oral. The conditions noted are these: plasma.
Series [6] can be described thus: Biodistribution in mouse liver at 30 mg/kg, po administered as single dose measured after 1 hr by LC-MS/MS method. The series is classed as ADME, organism-based. Further details: dose 30 mg/kg, route oral. The conditions noted are these: read-out: Drug uptake. Summed up: as §2
Series [7] in a line: Oral bioavailability in cynomolgus monkey at 2 mg/kg. The series is classed as ADME, organism-based, Macaca fascicularis. The conditions noted are these: in vivo.
A short description of series [8]: Biodistribution in mouse liver at 30 mg/kg, po administered as single dose measured after 8 hrs by LC-MS/MS method. The series is classed as ADME, organism-based. Particulars: read-out: Drug uptake. The arrangement: dose 30 mg/kg, route oral. Summed up:
as §2

Series [9] can be described thus: Biodistribution in mouse adipose tissue at 30 mg/kg, po administered as single dose measured after 4 hrs by LC-MS/MS method. The arrangement: dose 30 mg/kg, route oral. The series is classed as ADME, organism-based. The conditions noted are these: read-out: Drug uptake. The method in brief:
as §2

The nature of series [10]: Biodistribution in mouse plasma at 30 mg/kg, po administered as single dose measured after 1 hr by LC-MS/MS method. Particulars: read-out: Drug uptake. Format: ADME, organism-based. Further details: dose 30 mg/kg, route oral. The method in brief:
as §2

A short description of series [11]: Biodistribution in mouse adipose tissue at 30 mg/kg, po administered as single dose measured after 8 hrs by LC-MS/MS method. Format: ADME, organism-based. Further details: dose 30 mg/kg, route oral. The conditions noted are these: read-out: Drug uptake. Summed up: as §2
Series [12] can be described thus: Biodistribution in mouse plasma at 30 mg/kg, po administered as single dose measured after 4 hrs by LC-MS/MS method. The arrangement: dose 30 mg/kg, route oral. The conditions noted are these: read-out: Drug uptake. The series is classed as ADME, organism-based. Summed up:
as §2

A short description of series [13]: Biodistribution in mouse plasma at 30 mg/kg, po administered as single dose measured after 8 hrs by LC-MS/MS method. The arrangement: dose 30 mg/kg, route oral. The conditions noted are these: read-out: Drug uptake. Format: ADME, organism-based. The method in brief:
as §2

A short description of series [14]: Biodistribution in mouse adipose tissue at 30 mg/kg, po administered as single dose measured after 1 hr by LC-MS/MS method. The series is classed as ADME, organism-based. Further details: dose 30 mg/kg, route oral. The conditions noted are these: read-out: Drug uptake. Summed up:
as §2

Series [15] is described as follows: Oral bioavailability in dog at 2 mg/kg. The series is classed as ADME, organism-based, Canis lupus familiaris. Particulars: in vivo.

By bioavailability is commonly meant dose-corrected exposure relative to a reference, in per cent. By AUC(0-inf) is commonly meant the area under the concentration-time curve extrapolated to infinity. For `O=C1OC(CCO)(c2ccccc2)CCN1c1cccc(-c2ccc(F)cc2F)c1` (stereo not given), in [1], the bioavailability came out at 44%. Besides, the AUC(0-inf) in [2] was 1040 ng·h/mL.
The molecule `C[C@@H](c1ccc(-c2ccc(F)cc2F)cc1)N1CC[C@](CCCO)(c2ccccc2)OC1=O` yielded a bioavailability in series [1] of 19%. This molecule also displayed an AUC(0-inf) in [2] of 915 ng·h/mL.
The matching figures for `C[C@@H](c1ccc(-c2ccc(F)cc2)cc1)N1CC[C@](CCCO)(c2ccccc2)OC1=O`: 23% and 450 ng·h/mL.
For `C[C@@H](c1ccc(-c2ccc(F)cc2F)cc1)N1CC[C@](CCO)(c2ccc(F)cc2)OC1=O`, the results for the concentration at 4 h in [3], in [9] and in series [12] were 9810 ng/mL, 3160 ng/mL and 3260 ng/mL, respectively. Further, the figures for the AUC(0-inf) in series [4], in [5] and in series [2] were 1500 ng·h/mL, 584 ng·h/mL and 3870 ng·h/mL, respectively. Further, the values for the concentration at 1 h in [6], in [10] and in series [14] were 15300 ng/mL, 5930 ng/mL and 5520 ng/mL, respectively. Also, the bioavailability in series [7] worked out at 26%; in series [1] it was 94%; in [15], 16%. In addition, the concentration at 8 h was found to be 1900 ng/mL in [8], 632 ng/mL in series [11] and 573 ng/mL in [13].
Molecule `C[C@@H](c1ccc(-c2ccc(F)cc2)cc1)N1CC[C@](CCO)(c2ccc(F)cc2)OC1=O` registered a bioavailability in [1] of 83%. This molecule had an AUC(0-inf) in [2] of 3170 ng·h/mL.
`Cc1cccc(N2CCC(C)(c3ccccc3)OC2=O)c1` (single isomer, unassigned; isomer 1): the bioavailability in series [1] was found to be 4%. For the same molecule, the AUC(0-inf) in [2] was determined as 99 ng·h/mL.
